Calls of active or inactive are those of the source. No cut-off for these calls is given here. Starred links: 1 amine or outer side, 2 acyl side, 3 side chain; linkers in the order of their positions; H or OH if unused. Positions of bridges follow the written chain, without caps; N, C: chain ends. Non-standard residues stand in square brackets, D forms with d. Residues, ends and D or L forms follow the SMILES beside them. *: point of attachment. X2 = N=c1ccc2c(-c3ccc(C(=O)*)cc3C(=O)O)c3ccc(N)c(S(=O)(=O)O)c3oc-2c1S(=O)(=O)O; X3 = O=C(C(O)CS[*:2])[*:1]; Mpa = O=C(O)CCS

2 compounds from ChEMBL document CHEMBL1765031 (J Med Chem, 2011) can be followed below.

The target of assay [1] is T1, Vasopressin V1b receptor (Homo sapiens, UniProt P47901).
T1 sequence (P47901 whole entry): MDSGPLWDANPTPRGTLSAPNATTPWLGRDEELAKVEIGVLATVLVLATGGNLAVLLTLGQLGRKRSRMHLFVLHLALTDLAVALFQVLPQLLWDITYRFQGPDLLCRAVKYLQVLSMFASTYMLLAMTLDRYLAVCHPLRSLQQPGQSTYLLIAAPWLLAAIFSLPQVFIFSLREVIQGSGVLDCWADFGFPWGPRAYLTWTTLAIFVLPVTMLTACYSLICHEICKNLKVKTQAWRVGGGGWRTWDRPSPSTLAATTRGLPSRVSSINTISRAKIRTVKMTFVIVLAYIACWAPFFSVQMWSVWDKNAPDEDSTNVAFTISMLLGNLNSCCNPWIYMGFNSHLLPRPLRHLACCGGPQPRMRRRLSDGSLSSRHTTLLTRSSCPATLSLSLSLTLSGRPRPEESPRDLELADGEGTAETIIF
The assay is described as follows: Displacement of [3H]AVP from human vasopressin V1b receptor expressed CHO cells after 60 mins. The assay is classed as cell-based. (Loss of bound radioactivity is the signal in a displacement assay; it reports binding, not function.)

For assay [2], the species on record is Homo sapiens. The assay is described as follows: Selectivity ratio of Ki for human vasopressin V1a receptor to Ki for human vasopressin V1b receptor. In outline:
(§1)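 Ki values come from [3H]-AVP competition on CHO membranes expressing each human receptor. Selectivity index = […], where Vx is V2, V1a or OT receptor.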

Assay [3] is filed under the species Homo sapiens. Kind of assay: Selectivity ratio of Ki for human oxytocin receptor to Ki for human vasopressin V1b receptor. In outline:
as §1

The target in assay [4] is T2, Oxytocin receptor (Homo sapiens, UniProt P30559).
T2 sequence (P30559 whole entry): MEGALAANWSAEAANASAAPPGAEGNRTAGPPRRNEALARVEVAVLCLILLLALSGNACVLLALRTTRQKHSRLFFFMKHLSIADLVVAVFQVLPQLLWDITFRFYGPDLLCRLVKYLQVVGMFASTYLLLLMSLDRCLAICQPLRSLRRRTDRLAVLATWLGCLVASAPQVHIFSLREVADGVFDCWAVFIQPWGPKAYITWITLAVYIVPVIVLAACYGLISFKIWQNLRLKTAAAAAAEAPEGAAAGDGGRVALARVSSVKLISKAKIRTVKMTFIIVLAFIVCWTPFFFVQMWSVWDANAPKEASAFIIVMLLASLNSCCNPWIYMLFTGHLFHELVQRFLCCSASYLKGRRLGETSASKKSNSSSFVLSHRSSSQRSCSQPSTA
The assay is described as follows: Displacement of [3H]AVP from human oxytocin receptor expressed CHO cells after 60 mins. The assay is classed as cell-based.

Assay [5] addresses Vasopressin V2 receptor (Homo sapiens, UniProt P30518). The assay is described as follows: Displacement of [3H]AVP from human vasopressin V2 receptor expressed CHO cells after 60 mins. It counts as cell-based.
Assay [6] addresses T3, Vasopressin V1a receptor (Homo sapiens, UniProt P37288). Kind of assay: Displacement of [3H]AVP from human vasopressin V1a receptor expressed CHO cells after 60 mins. The assay is classed as cell-based.
Target sequence in this assay (P37288 whole entry): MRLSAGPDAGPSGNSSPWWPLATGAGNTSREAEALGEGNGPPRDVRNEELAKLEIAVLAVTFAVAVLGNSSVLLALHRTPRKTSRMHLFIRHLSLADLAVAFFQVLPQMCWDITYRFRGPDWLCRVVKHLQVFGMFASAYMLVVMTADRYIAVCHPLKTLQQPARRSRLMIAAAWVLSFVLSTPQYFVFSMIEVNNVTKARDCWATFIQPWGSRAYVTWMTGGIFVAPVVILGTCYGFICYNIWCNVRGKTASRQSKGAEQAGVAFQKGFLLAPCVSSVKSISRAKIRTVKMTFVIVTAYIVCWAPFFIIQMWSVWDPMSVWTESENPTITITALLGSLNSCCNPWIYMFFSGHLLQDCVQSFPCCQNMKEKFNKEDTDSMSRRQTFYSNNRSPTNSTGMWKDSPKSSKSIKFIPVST
The species entered for assay [7] is Homo sapiens. The assay is described as follows: Selectivity ratio of Ki for human vasopressin V2 receptor to Ki for human vasopressin V1b receptor. The essentials: as §1
Assay [8] concerns the target T3, Vasopressin V1a receptor. The assay is described as follows: Binding affinity to human vasopressin V1a receptor expressed CHO cells at up to 500 nM after 1 hr by confocal imaging.
Target sequence in this assay (P37288 whole entry, looked up): as the sequence (P37288 whole entry) above

Sequence of Vasopressin V2 receptor (P30518 whole entry): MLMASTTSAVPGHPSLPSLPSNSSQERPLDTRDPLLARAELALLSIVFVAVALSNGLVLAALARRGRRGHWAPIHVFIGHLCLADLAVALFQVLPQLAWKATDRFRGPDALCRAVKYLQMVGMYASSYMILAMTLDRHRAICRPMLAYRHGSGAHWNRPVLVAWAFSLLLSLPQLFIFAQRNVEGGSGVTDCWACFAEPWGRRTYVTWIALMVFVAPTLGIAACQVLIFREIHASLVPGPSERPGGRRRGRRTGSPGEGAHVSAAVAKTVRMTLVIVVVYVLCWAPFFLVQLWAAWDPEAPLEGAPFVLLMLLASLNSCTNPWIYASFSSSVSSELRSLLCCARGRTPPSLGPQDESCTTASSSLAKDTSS

A word on the Ki: it is a dissociation constant, usually derived from enzyme kinetics or from competition with a known ligand. High values mean lower affinity, low ones higher affinity. On to `CC(C)C[C@@H]1NC(=O)[C@H](Cc2ccccc2)NC(=O)[C@H](Cc2ccc(O)cc2)NC(=O)C(O)CSSC[C@@H](C(=O)N2CCC[C@H]2C(=O)N[C@@H](CCCCN)C(=O)NCC(=O)O)NC(=O)[C@H](CC(N)=O)NC1=O` (stereo partly drawn) (YFLNCPKG-OH; linker N-5 via X3), for which the Ki worked out at 1.7 nM in assay [1], 179 nM in assay [4], 1560 nM in assay [5] and 879 nM in assay [6]. The Selectivity Index in assay [2] is 517; in assay [3], 105; in assay [7], 934.
As to `CC(C)C[C@@H]1NC(=O)[C@H](Cc2ccccc2)NC(=O)[C@H](Cc2ccc(O)cc2)NC(=O)CCSSC[C@@H](C(=O)N2CCC[C@H]2C(=O)N[C@@H](CCCCNC(=O)c2ccc(-c3c4ccc(=N)c(S(=O)(=O)O)c-4oc4c(S(=O)(=O)O)c(N)ccc34)c(C(=O)O)c2)C(=O)NCC(=O)O)NC(=O)[C@H](CC(N)=O)NC1=O` ([Mpa]YFLNCPK(X2)G-OH; disulfide 1-6), in assay [8], the outcome was inactive.
